This is an account of results in ChEMBL document CHEMBL1128666, “Synthesis and antimicrobial and toxicological studies of amino acid and peptide derivatives of kanamycin A and netilmicin” (J Med Chem, 1995).

Values after ≈ are worked out from the molar mass of the structure shown. Values joined by “and” are separate entries in the source; they are usually repeats but may differ in a detail not shown here. Equal entries are not always repeated.

The subject of assay [1] is Escherichia coli. The assay is described as follows: Minimum inhibitory concentration (MIC) was measured against Escherichia coli ATCC 25922. It counts as functional.
The next assay relates to Citrobacter freundii. The assay is described as follows: Minimum inhibitory concentration (MIC) was measured against Citrobacter freundii. It counts as functional. An outline of the steps: (§1)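 Strains were clinical isolates from the microbiology laboratories of Cliniques Universitaires St-Luc and Hôpital Brugmann, Brussels, and were characterized there. Compounds were tested as sulfate salts, which were stable in distilled water at pH 7.0 for at least 24 h. MIC was the highest dilution giving no visible growth, expressed in mg/L of free base.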

For assay [2], the system named is Staphylococcus aureus. Put plainly: Minimum inhibitory concentration (MIC) was measured against Staphylococcus aureus. It counts as functional. The essentials:
as §1

For assay [3], the system named is Pseudomonas aeruginosa. The assay is described as follows: Minimum inhibitory concentration (MIC) was measured against Pseudomonas aeruginosa ATCC 27853. In kind it is functional.
Another assay deals with Acinetobacter lwoffii. Put plainly: microbe, parasite or virus in culture. The note with it: ATCC 17986.
Assay [4] relates to Escherichia coli. Put plainly: Minimum inhibitory concentration (MIC) was measured against Escherichia coli. It counts as functional. An outline of the steps:
as §1

Assay [5] deals with Staphylococcus aureus. Put plainly: microbe, parasite or virus in culture. The note with it: ATCC 25923.
The test system of a further assay is Enterococcus faecalis. Put plainly: Minimum inhibitory concentration (MIC) was measured against Enterococcus faecalis ATCC 29212. In kind it is functional.
For another assay, the system named is Serratia marcescens. The assay is described as follows: Minimum inhibitory concentration measured against Serratia marcescens. In kind it is functional. The essentials:
as §1

The next assay relates to Enterobacter cloacae. Put plainly: Minimum inhibitory concentration (MIC) was measured against Enterobacter cloacae. It counts as functional. The essentials: as §1
In assay [6] the test system is Pseudomonas aeruginosa. Put plainly: Minimum inhibitory concentration (MIC) was measured against Pseudomonas aeruginosa. In kind it is functional. An outline of the steps: as §1
In assay [7] the test system is Escherichia coli. Put plainly: Minimum inhibitory concentration (MIC) was measured against Escherichia coli ATCC 35218. It counts as functional. An outline of the steps: (§2)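 Strains from ATCC; compounds tested as sulfate salts (stable ≥24 h in water at pH 7.0). MIC taken as highest dilution with no visible bacterial growth, expressed in mg/L of free base.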
The subject of a further assay is Acinetobacter baumannii. Put plainly: Minimum inhibitory concentration (MIC) was measured against Acinetobacter baumanni ATCC 19606. It counts as functional. An outline of the steps:
as §2

In assay [8] the target is T1, Phospholipase A1 member A (Rattus norvegicus, UniProt P97535).
T1 sequence (P97535 whole entry): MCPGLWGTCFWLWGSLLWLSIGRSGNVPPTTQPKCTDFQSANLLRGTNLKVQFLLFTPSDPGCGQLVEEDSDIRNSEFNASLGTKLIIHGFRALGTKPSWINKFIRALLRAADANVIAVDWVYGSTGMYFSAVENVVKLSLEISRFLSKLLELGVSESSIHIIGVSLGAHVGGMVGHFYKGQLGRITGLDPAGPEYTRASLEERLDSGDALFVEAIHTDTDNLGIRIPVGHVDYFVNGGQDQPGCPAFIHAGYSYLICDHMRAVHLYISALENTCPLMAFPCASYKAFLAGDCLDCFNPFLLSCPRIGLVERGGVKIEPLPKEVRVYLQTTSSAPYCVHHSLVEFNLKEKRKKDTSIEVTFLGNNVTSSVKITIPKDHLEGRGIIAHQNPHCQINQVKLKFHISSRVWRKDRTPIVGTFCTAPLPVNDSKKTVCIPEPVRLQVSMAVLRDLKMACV
Put plainly: IC50 was measured as concentration causing 50% inhibition of lysosomal phospholipase A1 activity.

Where [9] appears, read: Serratia marcescens, read-out: MIC.
[10] abbreviates: Enterobacter cloacae, read-out: MIC.
The mark [11] stands for this setting: Pseudomonas aeruginosa, read-out: MIC.

Regarding `CC(N)C(=O)NC1CC(N)C(OC2OC(CN)C(O)C(O)C2O)C(O)C1OC1OC(CO)C(O)C(N)C1O` (stereo not given), the MIC is 128 µg/mL (≈ 230 µM) in the assay with Escherichia coli [1]; 64 µg/mL (≈ 115 µM) against Citrobacter freundii; > 128 µg/mL against Staphylococcus aureus [2]; > 128 µg/mL against Pseudomonas aeruginosa [3]; > 128 µg/mL in the assay on Acinetobacter lwoffii; > 128 µg/mL against Escherichia coli [4]. In addition, the MIC with Staphylococcus aureus [5] is 16 µg/mL (≈ 28.8 µM); against Enterococcus faecalis, > 128 µg/mL; in the assay on Serratia marcescens, >128 mg/L; in the assay on Serratia marcescens (setting [9]), 128 mg/L (≈ 230 µM); with Enterobacter cloacae, >128 µg/mL; with Enterobacter cloacae (setting [10]), 64 µg/mL (≈ 115 µM). Moreover, the results for the MIC with Pseudomonas aeruginosa [6] (setting [11]), in the assay with Escherichia coli [7] and in the assay on Acinetobacter baumannii were > 128 µg/mL, 64 µg/mL (≈ 115 µM) and 128 µg/mL (≈ 230 µM), respectively.

With GENTAMICIN [listing 1 of 2 here], the IC50 (in general, the concentration that inhibits the measured activity by half) in assay [8] worked out at 45 µg/mL.

For `CCN[C@@H]1C[C@H](N)[C@@H](O[C@H]2OC(CN)=CC[C@H]2N)[C@H](O)[C@H]1O[C@H]1OC[C@](C)(O)[C@H](NC)[C@H]1O` [NETILMICIN], the MIC is 1 µg/mL (≈ 2.1 µM) against Escherichia coli [1]; 0.25 µg/mL (≈ 0.526 µM) with Citrobacter freundii; 8 µg/mL (≈ 16.8 µM) in the assay with Staphylococcus aureus [2]; 8 µg/mL (≈ 16.8 µM) in the assay on Pseudomonas aeruginosa [3]; 32 µg/mL (≈ 67.3 µM) with Acinetobacter lwoffii; > 128 µg/mL in the assay with Escherichia coli [4]. Further, the MIC against Staphylococcus aureus [5] was 0.25 µg/mL (≈ 0.526 µM); against Enterococcus faecalis, 4 µg/mL (≈ 8.41 µM); against Pseudomonas aeruginosa [6], >128 µg/mL; with Pseudomonas aeruginosa [6] (setting [11]), 64 µg/mL (≈ 135 µM); against Escherichia coli [7], 0.5 µg/mL (≈ 1.05 µM); with Acinetobacter baumannii, 32 µg/mL (≈ 67.3 µM).

In the case of GENTAMICIN [listing 2 of 2 here], the MIC in the assay on Escherichia coli [1] is 4 µg/mL; with Citrobacter freundii, 1 µg/mL; against Staphylococcus aureus [2], > 128 µg/mL; in the assay with Pseudomonas aeruginosa [3], 8 µg/mL; against Escherichia coli [4], 16 µg/mL; against Enterococcus faecalis, 16 µg/mL. The MIC is 4 µg/mL (2×) and 8 µg/mL (2×) in the assay on Serratia marcescens; 32 µg/mL in the assay on Enterobacter cloacae; 64 µg/mL and > 128 µg/mL against Pseudomonas aeruginosa [6]; 1 µg/mL in the assay on Escherichia coli [7]; 32 µg/mL against Acinetobacter baumannii.

As to `NCC[C@H](O)C(=O)N[C@@H]1C[C@H](N)[C@@H](O[C@H]2O[C@H](CN)[C@@H](O)[C@H](O)[C@H]2O)[C@H](O)[C@H]1O[C@H]1O[C@H](CO)[C@@H](O)[C@H](N)[C@H]1O` [AMIKACIN], the MIC with Escherichia coli [1] turned out to be 8 µg/mL (≈ 13.7 µM); with Citrobacter freundii it was 4 µg/mL (≈ 6.83 µM); against Staphylococcus aureus [2] it was 32 µg/mL (≈ 54.6 µM); against Pseudomonas aeruginosa [3] it was 32 µg/mL (≈ 54.6 µM); against Acinetobacter lwoffii, 32 µg/mL (≈ 54.6 µM); in the assay on Escherichia coli [4], 128 µg/mL (≈ 219 µM). Further, the MIC with Staphylococcus aureus [5] worked out at 4 µg/mL (≈ 6.83 µM); with Enterococcus faecalis, 64 µg/mL (≈ 109 µM); with Pseudomonas aeruginosa [6] it was 64 µg/mL (≈ 109 µM); with Pseudomonas aeruginosa [6] (setting [11]) it was 64 µg/mL (≈ 109 µM); in the assay on Escherichia coli [7], 2 µg/mL (≈ 3.42 µM); in the assay on Acinetobacter baumannii, 16 µg/mL (≈ 27.3 µM).

Regarding `CN[C@@H]1[C@@H](O)[C@@H](O[C@@H]2[C@@H](O)[C@H](O[C@H]3O[C@H](CN)[C@@H](O)[C@H](O)[C@H]3O)[C@@H](N)C[C@H]2NC(=O)[C@@H](O)CN)OC[C@]1(C)O` [ISEPAMICIN], the MIC worked out at 8 µg/mL (≈ 14 µM) in the assay on Escherichia coli [1]; 4 µg/mL (≈ 7.02 µM) in the assay with Citrobacter freundii; 2 µg/mL (≈ 3.51 µM) in the assay on Staphylococcus aureus [2]; 16 µg/mL (≈ 28.1 µM) against Pseudomonas aeruginosa [3]; 16 µg/mL (≈ 28.1 µM) in the assay on Acinetobacter lwoffii; 32 µg/mL (≈ 56.2 µM) in the assay on Escherichia coli [4]. In addition, the MIC in the assay on Staphylococcus aureus [5] worked out at 4 µg/mL (≈ 7.02 µM); in the assay with Enterococcus faecalis, 64 µg/mL (≈ 112 µM); with Enterobacter cloacae, 8 µg/mL (≈ 14 µM); in the assay with Enterobacter cloacae (setting [10]), 4 µg/mL (≈ 7.02 µM); with Pseudomonas aeruginosa [6], 64 µg/mL (≈ 112 µM); with Pseudomonas aeruginosa [6] (setting [11]), 64 µg/mL (≈ 112 µM). Besides, the MIC in the assay on Escherichia coli [7] turned out to be 2 µg/mL (≈ 3.51 µM); against Acinetobacter baumannii, 32 µg/mL (≈ 56.2 µM).

As to `CCNC1CC(N)C(OC2OC(CNC(=O)C(C)N)=CCC2N)C(O)C1OC1OCC(C)(O)C(NC)C1O` (stereo not given), the MIC in the assay with Escherichia coli [1] was 128 µg/mL (≈ 234 µM); in the assay with Citrobacter freundii, 32 µg/mL (≈ 58.5 µM); with Staphylococcus aureus [2], > 128 µg/mL; with Pseudomonas aeruginosa [3] it was > 128 µg/mL; against Acinetobacter lwoffii, 128 µg/mL (≈ 234 µM); with Escherichia coli [4] it was > 128 µg/mL. For the same molecule, the MIC with Staphylococcus aureus [5] was 32 µg/mL (≈ 58.5 µM); in the assay on Enterococcus faecalis, 128 µg/mL (≈ 234 µM); in the assay on Serratia marcescens, >128 mg/L; with Serratia marcescens (setting [9]), 128 mg/L (≈ 234 µM); with Enterobacter cloacae (setting [10]), > 128 µg/mL; in the assay with Pseudomonas aeruginosa [6] (setting [11]) it was > 128 µg/mL. Further, the MIC against Escherichia coli [7] is 32 µg/mL (≈ 58.5 µM); with Acinetobacter baumannii, > 128 µg/mL.

In the case of `NC[C@H]1O[C@H](O[C@H]2[C@H](O)[C@@H](O[C@H]3O[C@H](CO)[C@@H](O)[C@H](N)[C@H]3O)[C@H](N)C[C@@H]2N)[C@H](O)[C@@H](O)[C@@H]1O` [KANAMYCIN], the MIC was 8 µg/mL (≈ 16.5 µM) with Escherichia coli [1]; 4 µg/mL (≈ 8.26 µM) against Citrobacter freundii; > 128 µg/mL with Staphylococcus aureus [2]; > 128 µg/mL in the assay on Pseudomonas aeruginosa [3]; 16 µg/mL (≈ 33 µM) against Acinetobacter lwoffii; > 128 µg/mL with Escherichia coli [4]. The MIC is 1 µg/mL (≈ 2.06 µM) in the assay on Staphylococcus aureus [5]; 32 µg/mL (≈ 66 µM) against Enterococcus faecalis; > 128 µg/mL in the assay with Pseudomonas aeruginosa [6] (setting [11]); 2 µg/mL (≈ 4.13 µM) against Escherichia coli [7]; 4 µg/mL (≈ 8.26 µM) against Acinetobacter baumannii.
